Here are results for 6 compounds from ChEMBL document CHEMBL1125027, “Synthesis and cytotoxicity studies of 8-amino-6-methyl-2-beta-D-ribofuranosyl-1,2,3,5,6,7-hexaazaacenaphthyle ne (7-aza-TCN) and the corresponding 2'-deoxy- and arabinonucleoside analogues” (1990).

The subject of experiment [1] is L1210. In words: Growth rate of L1210 tumor cells at a concentration of 100 uM. Format: functional, Mus musculus. The essentials: (§1)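 Murine leukemia L1210 grown in static suspension in Fischer's medium with test compound for 3 days, counted daily. Growth rate = slope of log cell number vs time relative to control, computed as control doubling time (about 12 h) / treated doubling time, expressed as %. Values are single experiments unless footnoted as the average of three.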

For experiment [2], the system named is HEp-2. Nature of the experiment: Growth rate of H.Ep.2 tumor cells at a concentration of 100 uM. Format: functional, Homo sapiens. The essentials:
(§2)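 Human epidermoid carcinoma H.Ep.2 monolayers kept in exponential growth in Eagle's basal medium (Hanks' salts) with 0.5 g/L NaHCO3 and 15% heat-inactivated calf serum. 2 × 10^4 cells seeded per flask; after 1 day, compound-containing medium added. Trypsin/EDTA harvest and counts of two flasks per group on days 1, 2 and 4. Growth rate = control doubling time (about 19 h) / treated doubling time, as % of control.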

For experiment [3], the system named is HEp-2. In words: Growth rate of H.Ep.2 tumor cells at a concentration of 50 uM. Format: functional, Homo sapiens. The essentials:
as §2

Experiment [4] has as its system L1210. In words: Growth rate of L1210 tumor cells at a concentration of 50 uM. The class given is functional, Mus musculus. The essentials:
as §1

In experiment [5] the test system is L1210. In words: Growth rate of L1210 tumor cells at a concentration of 10 uM. The class given is functional, Mus musculus. The essentials:
as §1

For experiment [6], the system named is HEp-2. In words: Growth rate of H.Ep.2 tumor cells at a concentration of 10 uM. Format: functional, Homo sapiens. The essentials: as §2

Regarding `CN1N=C(N)c2nn([C@H]3C[C@H](O)[C@@H](CO)O3)c3ncnc1c23`, the Growth rate is on record as 83% in the experiment on L1210 [1] and 100% in the experiment with HEp-2 [2].
`CN1N=C(N)c2nn(C3O[C@H](CO)[C@@H](O)[C@H]3O)c3nc(S(C)(=O)=O)nc1c23` (stereo not given in full): the Growth rate in the experiment on L1210 [1] is listed as 86%.
As to `CSc1nc2c3c(nn(C4O[C@H](CO)[C@@H](O)[C@H]4O)c3n1)C(N)=NN2C` (stereo not given in full), the Growth rate in the experiment on L1210 [1] stood at 81%.
Take `CN1N=C(N)c2nn(C3O[C@H](CO)[C@@H](O)[C@@H]3O)c3ncnc1c23` (stereo not given in full): the Growth rate in the experiment with HEp-2 [3] stood at 62%; with L1210 [4] it was 75%.
In the case of `CN1N=C(N)c2nn(C3O[C@H](CO)[C@@H](O)[C@H]3O)c3ncnc1c23` (stereo not given in full), the values for the Growth rate in the experiment on L1210 [1] and with HEp-2 [2] were 63% and 67%, respectively.
As to `CN1N=C(N)c2nn(C3O[C@H](CO)[C@@H](O)[C@H]3O)c3nc(NN)nc1c23` (stereo not given in full), the Growth rate with L1210 [5] is recorded as 86%; with HEp-2 [6] it was 88%.
